Tests used:
Assay type in all cases: functional
K562 = assay: Growth inhibition of human K562 cells after 48 hrs by sulforhodamine B assay; settings: K562, 48 h
Method in brief: (§1)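 NCI 60-cell-line panel. Cells are grown in RPMI1640 with 5% fetal calf serum and 2 mM L-glutamine, seeded at a density set by growth characteristics, and preincubated 24 h. Compound is tested at a minimum of five concentrations at 10-fold dilution, with 48 h continuous exposure. Viability is read by sulforhodamine B protein assay. GI50, TGI and LC50 come from dose-response curves.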

MCF7 [1] = assay: Growth inhibition of human MCF7 cells after 48 hrs by sulforhodamine B assay; settings: MCF7, 48 h; method in brief: as §1
CAKI-1 = assay: Growth inhibition of human Caki1 cells after 48 hrs by sulforhodamine B assay; settings: CAKI-1, 48 h; method in brief: as §1
M14 = assay: Growth inhibition of human M14 cells after 48 hrs by sulforhodamine B assay; settings: M14, 48 h; method in brief: as §1
NCI-H23 = assay: Growth inhibition of human NCI-H23 cells after 48 hrs by sulforhodamine B assay; settings: NCI-H23, 48 h; method in brief: as §1
HCT-116 = assay: Growth inhibition of human HCT116 cells after 48 hrs by sulforhodamine B assay; settings: HCT-116, 48 h; method in brief: as §1
OVCAR-5 = assay: Growth inhibition of human OVCAR5 cells after 48 hrs by sulforhodamine B assay; settings: OVCAR-5, 48 h; method in brief: as §1
NCI-H226 = assay: Growth inhibition of human NCI-H226 cells after 48 hrs by sulforhodamine B assay; settings: NCI-H226, 48 h; method in brief: as §1
HT-29 = assay: Growth inhibition of human HT-29 cells after 48 hrs by sulforhodamine B assay; settings: HT-29, 48 h; method in brief: as §1
MDA-MB-435 = assay: Growth inhibition of human MDA-MB-435 cells after 48 hrs by sulforhodamine B assay; settings: MDA-MB-435, 48 h; method in brief: as §1
IGROV-1 = assay: Growth inhibition of human IGROV1 cells after 48 hrs by sulforhodamine B assay; settings: IGROV-1, 48 h; method in brief: as §1
[2] = Growth inhibition of human […] cells after 48 hrs by sulforhodamine B assay; method in brief: as §1
OVCAR-8 = assay: Growth inhibition of human OVCAR8 cells after 48 hrs by sulforhodamine B assay; settings: OVCAR-8, 48 h; method in brief: as §1
SF-539 = assay: Growth inhibition of human SF539 cells after 48 hrs by sulforhodamine B assay; settings: SF-539, 48 h; method in brief: as §1
SF-268 [3] = assay: Growth inhibition of human SF268 cells after 48 hrs by sulforhodamine B assay; settings: SF-268, 48 h; method in brief: as §1
UACC-62 = assay: Growth inhibition of human UACC62 cells after 48 hrs by sulforhodamine B assay; settings: UACC-62, 48 h
Method in brief: (§2)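 NCI 60-cell-line panel (nine cancer types), with cells grown in RPMI1640 plus 5% fetal calf serum and 2 mM L-glutamine. Cells are seeded at a density that depends on the line and preincubated 24 h. Compounds are then applied at a minimum of five 10-fold dilutions over a 5-log range with 48 h continuous exposure. Viability is read by SRB protein assay, and GI50 is derived from dose-response curves in units of 10^-5 M.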

A498 = assay: Growth inhibition of human A498 cells after 48 hrs by sulforhodamine B assay; settings: A498, 48 h; method in brief: as §1
MDA-MB-231 = assay: Growth inhibition of human MDA-MB-231 cells after 48 hrs by sulforhodamine B assay; settings: MDA-MB-231, 48 h; method in brief: as §1
SK-MEL-2 = assay: Growth inhibition of human SK-MEL-2 cells after 48 hrs by sulforhodamine B assay; settings: SK-MEL-2, 48 h; method in brief: as §1
NCI/ADR-RES = assay: Growth inhibition of human NCI/ADR-RES cells after 48 hrs by sulforhodamine B assay; method in brief: as §1
UACC-257 = assay: Growth inhibition of human UACC257 cells after 48 hrs by sulforhodamine B assay; settings: UACC-257, 48 h; method in brief: as §2
COLO 205 = assay: Growth inhibition of human COLO205 cells after 48 hrs by sulforhodamine B assay; settings: COLO 205, 48 h; method in brief: as §1
SN12C = assay: Growth inhibition of human SN12C cells after 48 hrs by sulforhodamine B assay; method in brief: as §1
SF-268 [4] = assay: Antiproliferative activity against human SF268 cells assessed as cell growth at 100 uM after 48 hrs by alamar blue assay; settings: SF-268, 48 h, read-out: Activity
Method in brief: (§3)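 NCI three-cell-line primary screen. Cells are seeded and preincubated in microtiter plates. Compound is added at a single 10^-4 M concentration and cultures are incubated 48 h. The end-point is read with alamar blue. Results are given as percent growth relative to untreated control cells.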

NCI-H460 = assay: Antiproliferative activity against human NCI-H460 cells assessed as cell growth at 100 uM after 48 hrs by alamar blue assay; settings: NCI-H460, 48 h, read-out: Activity; method in brief: as §3
MCF7 [5] = assay: Antiproliferative activity against human MCF7 cells assessed as cell growth at 100 uM after 48 hrs by alamar blue assay; settings: MCF7, 48 h, read-out: Activity; method in brief: as §3
CCRF-CEM = assay: Growth inhibition of human CCRF-CEM cells after 48 hrs by sulforhodamine B assay; method in brief: as §1
SK-MEL-5 = assay: Growth inhibition of human SK-MEL-5 cells after 48 hrs by sulforhodamine B assay; settings: SK-MEL-5, 48 h; method in brief: as §1
HOP-62 = assay: Growth inhibition of human HOP62 cells after 48 hrs by sulforhodamine B assay; settings: HOP-62, 48 h; method in brief: as §1
KM12 = assay: Growth inhibition of human KM12 cells after 48 hrs by sulforhodamine B assay; settings: KM12, 48 h; method in brief: as §1
[6] = read-out: LC50 (the source's name)

With COc1ccc(/C=N/c2nc3[nH]nc(C)n3c(=O)c2S(=O)(=O)NN2C(=O)C(CN3CCOCC3)SC2c2cccs2)cc1 (stereo not drawn) the GI50 (K562) was 2.34 µM, the LC50 (K562) was > 100 µM and the TGI (K562) was 11.3 µM. The GI50 (MCF7 [1]) was 3.18 µM, the TGI (MCF7 [1]) was > 100 µM and the GI50 (CAKI-1) was 12.1 µM. The LC50 (50% lethal concentration) (CAKI-1) was > 100 µM, the TGI (CAKI-1) was > 100 µM and the GI50 (M14) was 6.79 µM. The LC50 (concentration killing 50% of cells) (M14) was > 100 µM, the TGI (M14) was 38.7 µM and the GI50 (NCI-H23) was 44.5 µM. For the same compound, the TGI (NCI-H23) was > 100 µM, the GI50 (HCT-116) was 4.72 µM and the LC50 (concentration killing 50% of cells) (HCT-116) was > 100 µM. For the same compound, the TGI (HCT-116) was 57.4 µM, the GI50 (OVCAR-5) was 43.4 µM and the LC50 (concentration causing 50% net cell kill) (OVCAR-5) was > 100 µM. For the same compound, the TGI (OVCAR-5) was > 100 µM, the GI50 (NCI-H226) was 24.5 µM and the LC50 (concentration killing 50% of cells) (NCI-H226) was > 100 µM. For the same compound, the TGI (NCI-H226) was > 100 µM, the GI50 (HT-29) was 19.4 µM and the GI50 (MDA-MB-435) was 3.26 µM. The TGI (MDA-MB-435) was 36 µM, the GI50 (IGROV-1) was 3.95 µM and the LC50 (IGROV-1) was > 100 µM. The TGI (IGROV-1) was 34.8 µM, the GI50 [2] was 3.86 µM and the TGI [2] was 26.2 µM. The CC50 [2, 6] was > 100 µM, the GI50 (OVCAR-8) was 60.6 µM and the TGI (OVCAR-8) was > 100 µM. The GI50 (SF-539) was 7.24 µM, the LC50 (SF-539) was > 100 µM and the TGI (SF-539) was 30.4 µM. For the same compound, the GI50 (SF-268 [3]) was 18.5 µM, the TGI (SF-268 [3]) was > 100 µM and the CC50 (SF-268 [3]; [6]) was > 100 µM. The GI50 (UACC-62) was 3.7 µM, the TGI (UACC-62) was 31.4 µM and the CC50 (UACC-62; [6]) was > 100 µM. For the same compound, the GI50 (A498) was 2.67 µM, the LC50 (concentration giving 50% net cell kill) (A498) was > 100 µM and the TGI (A498) was 15.5 µM. For the same compound, the GI50 (MDA-MB-231) was 11.7 µM, the LC50 (50% lethal concentration) (MDA-MB-231) was > 100 µM and the TGI (MDA-MB-231) was 56.1 µM. The GI50 (SK-MEL-2) was 8.3 µM, the LC50 (concentration killing 50% of cells) (SK-MEL-2) was > 100 µM and the TGI (SK-MEL-2) was 81.9 µM. It also gave a GI50 (NCI/ADR-RES) of 9.98 µM, a TGI (NCI/ADR-RES) of 64.8 µM and a GI50 (UACC-257) of 6.77 µM. The LC50 (UACC-257) was > 100 µM, the TGI (UACC-257) was > 100 µM and the GI50 (COLO 205) was 14.9 µM. For the same compound, the TGI (COLO 205) was 12.8 µM, the GI50 (SN12C) was 16.8 µM and the LC50 (SN12C) was > 100 µM. For the same compound, the TGI (SN12C) was 85.7 µM, the growth at 100 µM (SF-268 [4]) was 56% and the growth at 100 µM (NCI-H460) was 13%. For the same compound, the growth at 100 µM (MCF7 [5]) was 24%, the GI50 (CCRF-CEM) was 6.27 µM and the TGI (CCRF-CEM) was > 100 µM. The GI50 (SK-MEL-5) was 3.71 µM, the TGI (SK-MEL-5) was 24 µM and the CC50 (SK-MEL-5; [6]) was > 100 µM. The GI50 (HOP-62) was 13.9 µM, the LC50 (HOP-62) was > 100 µM and the TGI (HOP-62) was > 100 µM. The GI50 (KM12) was 4.06 µM.

From ChEMBL document CHEMBL1153046, “Synthesis and antitumor activity of substituted triazolo[4,3-a]pyrimidin-6-sulfonamide with an incorporated thiazolidinone moiety” (2009)
